Key:
Homo sapiens [1] = organism: Homo sapiens; assay: Inhibition of human cytomegalo virus (HCMV) in human foreskin fibroblasts cell lines was determined by plaque assay; type: functional, organism-based; settings: Fibroblast
In short: (§1)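 HCMV Towne strain (plaque-purified P0) plaque reduction in HFF monolayers in MEM(E) with 10% FBS. Inoculum held about 50 PFU, with compound dissolved in the overlay medium. IC50 came from linear regression of percent inhibition against log concentration, with ganciclovir or acyclovir positive controls in every set; two to five experiments.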

Mus musculus [2] = assay: Compound was evaluated for mean day of death at 50 mg/kg at 24 h; type: functional
In short: (§2)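 Three-week-old female Swiss Webster mice inoculated ip with 2×10^5 PFU MCMV Smith strain. Groups of 15 dosed ip twice daily for 5 days, starting 6, 24 or 48 h post-inoculation. Held 21 days with daily mortality checks. Final mortality and mean day of death (dying animals) computed. Mortality versus placebo by Fisher Exact Test, MDD by Mann–Whitney U-rank test.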

Mus musculus [3] = assay: Compound was evaluated for percent mortality of mice inoculated with murine cytomegalovirus at a concentration of 50 mg/kg at 6 h; type: ADME, organism-based; parameters: dose 50 mg/kg; settings: in vivo
In short: (§3)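 Three-week-old female Swiss Webster mice infected ip with 2×10^5 PFU MCMV Smith strain; groups of 15 given drug ip twice daily for 5 days, starting 6, 24 or 48 h after inoculation. Toxicity controls received drug without virus. Mortality followed daily for 21 days; final mortality compared with placebo by Fisher Exact Test.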

Human betaherpesvirus 5 = assay: Inhibition of human cytomegalovirus (HCMV) in plaque reduction assay; type: functional, organism-based; in short: as §1
Mus musculus [4] = assay: Compound was evaluated for mean day of death at 1.9 mg/kg at 6 h; type: functional; in short: as §2
Mus musculus [5] = assay: Compound was evaluated for percent mortality of mice inoculated with murine cytomegalovirus at a concentration of 16.7 mg/kg at 24 h; type: organism-based; parameters: dose 16.7 mg/kg; settings: in vivo; in short: as §2
Mus musculus [6] = assay: Compound was evaluated for percent mortality of mice inoculated with murine cytomegalovirus at a concentration of 50 mg/kg at 24 h; type: ADME, organism-based; parameters: dose 50 mg/kg; settings: in vivo; in short: as §3
Mus musculus [7] = assay: Compound was evaluated for percent mortality of mice inoculated with murine cytomegalovirus at a concentration of 5.6 mg/kg at 48 h; type: ADME, organism-based; parameters: dose 5.6 mg/kg; settings: in vivo; in short: as §3
Mus musculus [8] = assay: Compound was evaluated for percent mortality of mice inoculated with murine cytomegalovirus at a concentration of 16.7 mg/kg at 48 h; type: organism-based; parameters: dose 16.7 mg/kg; settings: in vivo; in short: as §2
Human alphaherpesvirus 1 [9] = assay: Inhibition of herpes simplex virus (HSV-1) in plaque reduction assay; type: functional, organism-based
In short: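 HSV-1 S-148 strain plaque reduction in BSC-1 monkey kidney monolayers, with about 100 PFU inoculum and compound dissolved in the overlay medium. IC50 came from linear regression of percent inhibition against log concentration, with a positive control in each set.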

Mus musculus [10] = assay: Compound was evaluated for mean day of death at 50 mg/kg at 6 h; type: functional; in short: as §2
Mus musculus [11] = assay: Compound was evaluated for mean day of death at 5.6 mg/kg at 6 h; type: functional; in short: as §2
Mus musculus [12] = organism: Mus musculus; assay: Cytotoxicity of human simplex virus type 1 in mouse embryo fibroblasts cells; settings: Fibroblast
[13] = Cytotoxicity of HCMV in human foreskin fibroblasts cells; type: functional, cell-based; settings: Fibroblast
In short: (§4)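 Visual cytotoxicity was scored in uninfected cells of the same host monolayers used for the plaque assays, on a 0 to 4+ scale at 35- and 60-fold magnification, at the time plaques were counted.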

Mus musculus [14] = assay: Compound was evaluated for percent mortality of mice inoculated with murine cytomegalovirus at a concentration of 50 mg/kg; drug toxicity control; type: functional; in short: as §3
[15] = Inhibition of herpes simplex virus type 1(HSV-1) in mouse embryo fibroblasts cell lines was determined by plaque assay; settings: Fibroblast
Homo sapiens [16] = organism: Homo sapiens; assay: Inhibition of AD169 strain human cytomegalo virus (HCMV) in human foreskin fibroblasts cell lines was determined by plaque assay; type: functional, organism-based; settings: Fibroblast
In short: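 Plaque reduction used MCMV Smith in primary mouse embryo fibroblasts, HCMV AD169 in low-passage HFF, and HSV-1 E-377 and HSV-2 MS in MEF, rabbit kidney or HFF. IC50 was determined against untreated controls; two or more experiments.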

Mus musculus [17] = assay: Compound was evaluated for mean day of death at 1.9 mg/kg at 48 h; type: functional; in short: as §2
Mus musculus [18] = assay: Compound was evaluated for percent mortality of mice inoculated with murine cytomegalovirus at a concentration of 1.9 mg/kg at 24 h; type: organism-based; parameters: dose 1.9 mg/kg; settings: in vivo; in short: as §2
Human alphaherpesvirus 1 [19] = assay: Inhibition of herpes simplex virus (HSV-1) in yield reduction assay; type: functional, organism-based
Mus musculus [20] = assay: Compound was evaluated for 15 mice treated ip twice daily for 5 days at a dose of 5.6 mg/kg at 24 hr followed (MCMV) virus inoculation; type: functional; settings: route intraperitoneal; in short: as §2
Mus musculus [21] = assay: Compound was evaluated for percent mortality of mice inoculated with murine cytomegalovirus at a concentration of 1.9 mg/kg at 48 h; type: organism-based; parameters: dose 1.9 mg/kg; settings: in vivo; in short: as §2
[22] = Cytotoxicity of human simplex virus type 1 in monkey kidney cells; type: functional, cell-based; settings: Cercopithecidae; in short: as §4
Mus musculus [23] = assay: Compound was evaluated for percent mortality of mice inoculated with murine cytomegalovirus at a concentration of 50 mg/kg at 48 h; type: ADME, organism-based; parameters: dose 50 mg/kg; settings: in vivo; in short: as §3
Mus musculus [24] = assay: Compound was evaluated for percent mortality of mice inoculated with murine cytomegalovirus at a concentration of 5.6 mg/kg at 6 h; type: ADME, organism-based; parameters: dose 5.6 mg/kg; settings: in vivo; in short: as §3
Mus musculus [25] = assay: Compound was evaluated for 15 mice treated ip twice daily for 5 days at a dose of 50 mg/kg at 24 h followed (MCMV) virus inoculation; type: functional; settings: route intraperitoneal; in short: as §2
Mus musculus [26] = assay: Compound was evaluated for percent mortality of mice inoculated with murine cytomegalovirus at a concentration of 1.9 mg/kg at 6 h; type: organism-based; parameters: dose 1.9 mg/kg; settings: in vivo; in short: as §2
Mus musculus [27] = assay: Compound was evaluated for 15 mice treated ip twice daily for 5 days at a dose of 50 mg/kg at 6 hr followed (MCMV) virus inoculation; type: functional; settings: route intraperitoneal; in short: as §2
Neoplastic cell line = assay: Compound was evaluated for cytotoxic activity against KB cells.; type: functional, cell-based; settings: Homo sapiens
In short: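 KB cells grown in MEM(H) + 5% FBS. Compound effects measured on radiolabelled precursor incorporation into DNA, RNA and protein. IC50s from linear regression of percent inhibition vs log concentration. The three IC50s were averaged, with 2–5 experiments averaged. Runs rejected if the acyclovir/ganciclovir control deviated >1.5 SD from its mean.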

Mus musculus [28] = assay: Compound was evaluated for percent mortality of mice inoculated with murine cytomegalovirus at a concentration of 5.6 mg/kg; drug toxicity control; type: functional; in short: as §3
[29] = Compound was evaluated for percent mortality of mice inoculated with murine cytomegalovirus at a concentration of 1.9 mg/kg; drug toxicity control; type: organism-based; parameters: dose 1.9 mg/kg; settings: mouse, in vivo
In short: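 Drug toxicity control: uninfected three-week-old female Swiss Webster mice, groups of 15, dosed ip twice daily for 5 days. Held 21 days with daily mortality checks. Final mortality and mean day of death for animals that died were calculated.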

Mus musculus [30] = assay: Compound was evaluated for 15 mice treated ip twice daily for 5 days at a dose of 16.7 mg/kg followed (MCMV) virus inoculation; type: functional; settings: route intraperitoneal
Mus musculus [31] = assay: Compound was evaluated for mean day of death at 5.6 mg/kg at 24 h; type: functional; in short: as §2
Mus musculus [32] = assay: Compound was evaluated for 15 mice treated ip twice daily for 5 days at a dose of 1.9 mg/kg at 24 hr followed (MCMV) virus inoculation; type: functional; settings: route intraperitoneal; in short: as §2
Mus musculus [33] = assay: Compound was evaluated for percent mortality of mice inoculated with murine cytomegalovirus at a concentration of 5.6 mg/kg at 24 h; type: ADME, organism-based; parameters: dose 5.6 mg/kg; settings: in vivo; in short: as §3
Mus musculus [34] = assay: Compound was evaluated for 15 mice treated ip twice daily for 5 days at a dose of 50 mg/kg followed (MCMV) virus inoculation; type: functional; settings: route intraperitoneal
Mus musculus [35] = assay: Compound was evaluated for mean day of death at 5.6 mg/kg at 48 h; type: functional; in short: as §2

Nc1ncnc2c1c(Br)cn2COC(CO)CO
IC50 (Homo sapiens [1]): 1600 nM
MDD (Mus musculus [2]): 8.8
Mortality (Mus musculus [3]): 60%
IC50 (Human betaherpesvirus 5): 1900 nM
IC50 (Human betaherpesvirus 5; Human betaherpesvirus 5): 1600 nM
MDD (Mus musculus [4]): 6.2
Mortality (Mus musculus [5]): 80%
Mortality (Mus musculus [6]): 93%
Mortality (Mus musculus [7]): 40%
Mortality (Mus musculus [8]): 87%
IC50 (Human alphaherpesvirus 1 [9]): 2000 nM
MDD (Mus musculus [10]): 10.8
MDD (Mus musculus [11]): 8
IC50 (Mus musculus [12]): > 158000 nM
IC50 [13]: > 100000 nM
mortality at 50 mg/kg (Mus musculus [14]): 0%
IC50 [15]: 1900 nM
IC50 (Homo sapiens [16]): 600 nM
MDD (Mus musculus [17]): 4.8
Mortality (Mus musculus [18]): 60%
IC90 (Human alphaherpesvirus 1 [19]): 17000 nM
Activity (Mus musculus [20]): 3
Mortality (Mus musculus [21]): 67%
IC50 [22]: > 100000 nM
Mortality (Mus musculus [23]): 87%
Mortality (Mus musculus [24]): 7%
Activity (Mus musculus [25]): 14
Mortality (Mus musculus [26]): 33%
Activity (Mus musculus [27]): 9
IC50 (Neoplastic cell line): > 100000 nM
mortality at 5.6 mg/kg (Mus musculus [28]): 0%
Mortality [29]: 0%
Activity (Mus musculus [30]): 1
MDD (Mus musculus [31]): 6.3
Activity (Mus musculus [32]): 9
Mortality (Mus musculus [33]): 20%
Activity (Mus musculus [34]): 0
MDD (Mus musculus [35]): 5.5
